Laboratory results taken from ChEMBL document CHEMBL1275363, “Design, synthesis, crystal structures, and antimicrobial activity of sulfonamide boronic acids as β-lactamase inhibitors” (J Med Chem, 2010).
One block for each compound: values may come before it. Calls of active or inactive are those of the source. The rule behind the calls is not given here.

Experiments:
[1] = molecular target: AmpC (Klebsiella pneumoniae) (UniProt Q84AD8); test: Inhibition of Klebsiella pneumoniae AmpC beta-lactamase DHA-1 assessed as increase in ceftazidime-induced antibacterial activity by disk diffusion assay
[2] = Inhibition of beta-lactamase CTX-M-9
[3] = system: Klebsiella pneumoniae; test: Antimicrobial activity against AmpC-beta lactamase producing Klebsiella pneumoniae by disk diffusion assay; type: functional, organism-based
[4] = Inhibition of AmpC beta-lactamase
[5] = system: Enterobacter cloacae; test: Inhibition of Enterobacter cloacae beta-lactamase class C assessed as fold decrease in Ceftazidime MIC […]
How it was run: (§1)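 MICs were measured on clinical isolates following CLSI guidelines in Mueller-Hinton medium. Inhibitor was dissolved in 50% DMSO, with final DMSO below 5%, and combined with ceftazidime at a 1:1 β-lactam:inhibitor ratio. Fold change is compared with ceftazidime alone. Values are means of three independent experiments.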

[6] = system: Citrobacter freundii; test: Inhibition of Citrobacter freundii beta-lactamase class C assessed as fold decrease in Ceftazidime MIC […]; how it was run: as §1
[7] = system: Pseudomonas aeruginosa; test: Inhibition of Pseudomonas aeruginosa beta-lactamase class C assessed as fold decrease in Ceftazidime MIC […]; how it was run: as §1
[8] = system: Escherichia coli; test: Inhibition of Escherichia coli beta-lactamase class C assessed as fold decrease in Ceftazidime MIC […]; how it was run: as §1
[9] = molecular target: AmpC (Klebsiella pneumoniae) (UniProt Q84AD8); test: Inhibition of Klebsiella pneumoniae AmpC beta-lactamase DHA-1 assessed as fold decrease in Ceftazidime MIC […]; how it was run: as §1
[10] = molecular target: Beta-lactamase CTX-M-14 (Escherichia coli) (UniProt Q9L5C7); test: Inhibition of Escherichia coli class A beta-lactamase CTX-M-14 assessed as fold decrease in Ceftazidime MIC […]; how it was run: as §1

Activity [1]: Active
IC50 [2]: 1.5 µM
SMILES: O=C(O)c1ccc(CS(=O)(=O)NCB(O)O)cc1
Activity [3]: inactive

SMILES: CS(=O)(=O)NCB(O)O [PINACOL(METHANESULFONYLAMINO)METHANEBORONATE]
Ki [4]: 0.789 µM

SMILES: O=S(=O)(Cc1ccccc1)N[C@@H](Cc1ccccc1)B(O)O
Ki [4]: 3.72 µM

SMILES: O=C(Cc1ccccc1)NCB(O)O
Ki [4]: 0.57 µM

SMILES: O=S(=O)(Cc1ccccc1)NCB(O)O [PINACOL(PHENYLMETHANESULFONYLAMINO)METHANEBORONATE]
fold change (FC) [5]: 8
Activity [1]: Active
IC50 [2]: 6.87 µM
fold change (FC) [6]: 8
fold change (FC) [7]: 8
fold change (FC) [8]: 8
fold change (FC) [9]: 8
fold change (FC) [10]: 16
Activity [3]: inactive

Ki [4]: 0.001 µM
SMILES: O=C(Cc1cccs1)N[C@H](B(O)O)c1cccc(C(=O)O)c1

Ki [4]: 0.189 µM
SMILES: O=[N+]([O-])c1cccc(CS(=O)(=O)NCB(O)O)c1

SMILES: Nc1cccc(CS(=O)(=O)NCB(O)O)c1
Ki [4]: 0.106 µM

Ki [4]: 0.12 µM
SMILES: COC(=O)c1ccc(CS(=O)(=O)NCB2OC(C)(C)C(C)(C)O2)cc1

SMILES: Cc1ccc(S(=O)(=O)NCB(O)O)cc1
Ki [4]: 0.21 µM

Ki [4]: 0.039 µM
SMILES: O=C(Cc1cccs1)N[C@@H](Cc1cccc(C(=O)O)c1)B(O)O

SMILES: CCOc1ccc2ccccc2c1S(=O)(=O)NCB(O)O
Ki [4]: 0.67 µM
